Tests used:
Rattus norvegicus [1] = assay: Effect on change in total cholesterol (TC) in triton-induced hyperlipidemic rats after peroral administration of 100 mg/kg.; format: functional; conditions: route oral
Rattus norvegicus [2] = assay: Effect on change in plasma triglycerides (TG) in triton-induced hyperlipidemic rats after peroral administration of 100 mg/kg.; format: functional; conditions: route oral
[3] = Partition coefficient (logP) (HPLC); format: physicochemical; conditions: octanol/water
In short: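 Apparent log P* was estimated from reverse-phase HPLC retention time against methyl, ethyl, n-propyl, n-butyl and n-hexyl benzoate standards. Column was C18 at 40 °C with mobile phase CH3OH/0.05 M […] pH 7.4 at 1.0 mL/min, and detection was UV at 230 nm.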

Rattus norvegicus [4] = assay: Effect on change in total cholesterol (TC) in triton-induced hyperlipidemic rats after po administration of 10 mg/kg; format: functional
Rattus norvegicus [5] = assay: Effect on change in plasma triglycerides (TG) in triton-induced hyperlipidemic rats after po administration of 10 mg/kg; format: functional

Row | Structure (SMILES) | logP [3] | Change (Rattus norvegicus [1]) | Change (Rattus norvegicus [2]) | Change (Rattus norvegicus [4]) | Change (Rattus norvegicus [5])
1 | CCOP(=O)(Cc1ccc(-c2nc3ccc(Br)cc3c(=O)n2Cc2ccc(Br)cc2F)cc1)OCC | – | -1% | -16% | – | –
2 | CCOP(=O)(Cc1ccc(-c2nc3ccc(Br)cc3c(=O)n2CC)cc1)OCC | – | <-29% | <-42% | – | –
3 | CCOP(=O)(Cc1ccc(-c2nc(O)c3cc(OC)c(OC)cc3n2)cc1)OCC | 3.36 | <-22% | -37% | – | –
4 | C=CCOc1nc(-c2ccc(CP(=O)(OCC)OCC)cc2)nc2ccc(Br)cc12 | – | -2% | -18% | – | –
5 | CCOP(=O)(Cc1ccc(-c2nc(OCc3ccc(Br)cc3F)c3cc(Br)ccc3n2)cc1)OCC | – | <-12% | -4% | – | –
6 | CCOP(=O)(Cc1ccc(-c2nc3ccc(Br)cc3c(=O)n2CC(=O)O)cc1)OCC | – | 5% | 13% | – | –
7 | CCOP(=O)(Cc1ccc(-c2nc(OCC(=O)O)c3cc(Br)ccc3n2)cc1)OCC | – | -14% | -2% | – | –
8 | COc1cc2nc(-c3ccc(CP(=O)(OC)OC)cc3)nc(O)c2cc1OC | 2.6 | -18% | -11% | – | –
9 | CCOP(=O)(Cc1ccc(-c2nc(OCc3ccccc3)c3cc(OC)c(OC)cc3n2)cc1)OCC | – | <-21% | <-40% | – | –
10 | CCOP(=O)(Cc1ccc(C(=O)Nc2ccc(Br)cc2C#N)cc1)OCC [IBROLIPIM] | 3.21 | < -69% | < -85% | -27% | -54%
11 | COc1cc2nc(-c3ccc(CP(=O)(OC)OC)cc3)n(C)c(=O)c2cc1OC | 2.65 | <-27% | <-41% | – | –
12 | C=CCOc1nc(-c2ccc(CP(=O)(OCC)OCC)cc2)nc2cc(OC)c(OC)cc12 | – | <-35% | <-71% | – | –
13 | CCOP(=O)(Cc1ccc(-c2nc(O)c3ccccc3n2)cc1)OCC | 2.55 | – | – | – | –
14 | C=CCn1c(-c2ccc(CP(=O)(OCC)OCC)cc2)nc2cc(OC)c(OC)cc2c1=O | – | – | – | <-41% | <-61%
15 | CCOP(=O)(Cc1ccc(-c2nc(O)c3c(F)cccc3n2)cc1)OCC | 3.13 | -8% | -8% | – | –
16 | C=CCn1c(-c2ccc(CP(=O)(OCC)OCC)cc2)nc2ccc(Br)cc2c1=O | – | <-25% | <-43% | – | –

The next lines start with results.

Row | logP [3] | Structure (SMILES) | Change (Rattus norvegicus [1]) | Change (Rattus norvegicus [2]) | Change (Rattus norvegicus [4]) | Change (Rattus norvegicus [5])
17 | 3.75 | COc1cc2nc(-c3ccc(CP(=O)(OC)OC)cc3)nc(OC)c2cc1OC | <-48% | <-52% | – | –
18 | 5.13 | CCOP(=O)(Cc1ccc(-c2nc(OC)c3c(F)cccc3n2)cc1)OCC | -25% | -28% | – | –
19 | 7.67 | CCOP(=O)(Cc1ccc(-c2nc(Oc3ccccc3)c3cc(Br)ccc3n2)cc1)OCC | 4% | <16% | – | –
20 | 7.01 | CCOc1nc(-c2ccc(CP(=O)(OCC)OCC)cc2)nc2ccc(Br)cc12 | -14% | <-29% | – | –
21 | 6.37 | CCOP(=O)(Cc1ccc(-c2nc(OC)c3cc(Br)ccc3n2)cc1)OCC | 1% | 2% | – | –
22 | 4.38 | COc1cc2nc(-c3ccc(CP(=O)(OC(C)C)OC(C)C)cc3)nc(O)c2cc1OC | <-35% | -32% | – | –
23 | 4.88 | CC(C)OP(=O)(Cc1ccc(-c2nc3ccc(Br)cc3c(=O)n2C)cc1)OC(C)C | -11% | <-37% | – | –
24 | 4.09 | CCOP(=O)(Cc1ccc(-c2nc3ccc(Br)cc3c(=O)n2C)cc1)OCC | <-16% | <-35% | – | –
25 | 4.49 | CCOP(=O)(Cc1ccc(-c2nc3cc(OC)c(OC)cc3c(=O)n2Cc2ccccc2)cc1)OCC | <-60% | <-85% | < -15% | < -30%
26 | 3.29 | CCOP(=O)(Cc1ccc(-c2nc3ccccc3c(=O)n2C)cc1)OCC | 38% | <31% | – | –
27 | 4.2 | COc1cc2nc(-c3ccc(CP(=O)(OC(C)C)OC(C)C)cc3)n(C)c(=O)c2cc1OC | <-58% | <-81% | -4% | -8%
28 | 3.18 | CCOP(=O)(Cc1ccc(-c2nc3cccc(F)c3c(=O)n2C)cc1)OCC | <-15% | -12% | – | –
29 | 4.51 | CCOP(=O)(Cc1ccc(-c2nc(OC)c3cc(OC)c(OC)cc3n2)cc1)OCC | <-60% | <-86% | – | –
30 | 5.17 | CCOP(=O)(Cc1ccc(-c2nc3ccc(Br)cc3c(=O)n2Cc2ccccc2)cc1)OCC | <-34% | <-54% | – | –
31 | 5.26 | CCOP(=O)(Cc1ccc(-c2nc(OC)c3ccccc3n2)cc1)OCC | 56% | -5% | – | –
32 | 3.41 | CCOP(=O)(Cc1ccc(-c2nc3cc(OC)c(OC)cc3c(=O)n2C)cc1)OCC | <-51% | <-86% | -11% | -21%
33 | 5.53 | COc1cc2nc(-c3ccc(CP(=O)(OC(C)C)OC(C)C)cc3)nc(OC)c2cc1OC | < -60% | <-81% | – | –
34 | 5.61 | COc1nc(-c2ccc(CP(=O)(OC)OC)cc2)nc2ccc(Br)cc12 | -9% | -9% | – | –
